Ins promoter up: insulin promoter activators in MIN6 cells, imaging, high-content screening, mouse beta cells. MIN6 insulin promoter-GFP reporter; active compounds read high. z-score at 5 µM. actives 0.3% (n = 190,000). AID 1625, 2009;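 active = z-score above 3 at 5 µM with at least 500 cells counted in the well; inconclusive = wells under 500 cells, flagged as cytotoxic or low count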
SR-BI DiI inh: inhibitors of SR-BI mediated HDL lipid uptake, primary screen, ldlA[mSR-BI] cells, fluorescence, single point. AID 488896, 2010. inhibition, % at 12.5 µM. ldlA[mSR-BI] CHO cells, DiI-HDL uptake fluorescence, 3 h. actives 0.96% (n = 320,000);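 active = mean replicate inhibition of at least 70% and a set share of replicates each scoring 70 or more; inconclusive = meets just one of the two criteria; inactive = fails both criteria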;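 also: 0% = median of neutral control wells and 100% = median of positive control wells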
HTR2A ag: mouse Htr2a agonists via beta-arrestin recruitment, primary screen, cell-based, luminescence | activation, % at 7.6 µM | CHO-K1 mHTR2A beta-arrestin complementation; percent of 30 µM serotonin response | 5-hydroxytryptamine receptor 2A (Mus musculus), P35363 | actives 0.66% (n = 360,000) | AID 624169, 2012;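 active = activation above a run cutoff, the mean activation of all tested compounds plus 3 SD, cut at about 14% in these data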;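 also: 0% = plate median of compound wells and 100% = 30 µM serotonin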
Target sequence (P35363 whole entry, looked up): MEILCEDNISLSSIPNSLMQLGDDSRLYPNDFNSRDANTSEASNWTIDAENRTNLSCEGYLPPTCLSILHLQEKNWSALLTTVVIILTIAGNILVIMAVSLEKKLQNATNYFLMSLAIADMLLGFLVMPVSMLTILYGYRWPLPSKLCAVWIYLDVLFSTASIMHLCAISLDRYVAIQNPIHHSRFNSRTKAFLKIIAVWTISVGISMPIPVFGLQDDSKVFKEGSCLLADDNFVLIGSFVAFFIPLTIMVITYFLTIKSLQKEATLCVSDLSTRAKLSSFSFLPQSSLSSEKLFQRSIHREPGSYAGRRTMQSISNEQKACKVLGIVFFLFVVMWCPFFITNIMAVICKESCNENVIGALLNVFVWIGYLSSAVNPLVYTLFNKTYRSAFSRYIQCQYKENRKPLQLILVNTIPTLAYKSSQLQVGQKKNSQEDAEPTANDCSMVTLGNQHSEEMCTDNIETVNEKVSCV
beta cell repl: inducers of MIN6 beta-cell proliferation, primary screen, ATP luminescence, uHTS; MIN6 cells proliferation, ATPlite luminescence, 48 h; cells starved in 0.2% serum; 100% = growth in 10% serum; proliferation, % at 10 µM; actives 0.29% (n = 330,000); AID 2380, 2010;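 active = compounds whose signal lies at least 3.5 SD above the mean of all wells on their plate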;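 also: 0% = DMSO-treated cells in low-serum medium and 100% = 10% serum control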
SR-BI uptake up: activators of SR-BI mediated DiI-HDL uptake, primary screen, ldlA[mSR-BI] CHO cells, DiI fluorescence. actives 0.096% (n = 320,000). 3 h; 100 = double the neutral-control signal. AID 504775, 2011. activation, % at 12.5 µM;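 active = mean replicate activation of at least 60% and every replicate at or above 60%; inconclusive = mean or all-replicate condition met, but not both; inactive = mean below 60% and not all replicates reaching 60%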;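 also: 0% = median plate neutral-control signal and 100% = twice that signal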
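System: LDL receptor-deficient CHO ldlA cells overexpressing murine SR-BI | Timing: 3 h uptake period with compound, 37 °C | Medium: HEPES-buffered (25 mM, pH 7.4) F12 plus 0.5% BSA | Dosing: Single-point compound dose | Signal: Bottom-read fluorescence, 550/595 nm | Read-out: Retained DiI signal reflecting DiI-HDL uptake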
Calb FLC: C. albicans growth inhibition with fluconazole, primary screen, CaCi-2 strain, Alamar Blue fluorescence | C. albicans CaCi-2 + fluconazole, 48 h | growth inhibition, % (test concentration not listed) | actives 0.57% (n = 300,000) | AID 1979, 2009;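 active = growth inhibition above about 58% in most replicates, limit read from the data, passing the limit was not always enough; inconclusive = exactly half the replicates above a set limit; inactive = most replicates below a set limit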;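 also: all wells also contain fluconazole at 8 µg/ml as a sub-toxic cotreatment; 0% = median of DMSO wells and 100% = median of geldanamycin control wells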
Starred values were filed as active, the others as inactive; i = inactive; ? = inconclusive; . = no result given. A selection: hits, their analogues and other compounds. The true share with any hit is near 2.4%.

SMILES	Ins promoter up	SR-BI DiI inh	HTR2A ag	beta cell repl	SR-BI uptake up	Calb FLC
COc1ccc(Oc2ccccc2/C=C/C(=O)O)cc1	-0.43	i	1.4	-2.0	536.0*	38.9
Nc1nc2ccc(Cl)cc2cc1C(=O)NCCc1c[nH]c2ccccc12	.	.	1.8	.	.	.
CCCn1nc([N+](=O)[O-])c(C(C#N)c2nc3ccccc3s2)c(Cl)c1=O (configuration not stated)	0.31	-7.8	-1.5	-6.4	7.8	99.1*
COC(=O)C(C(=O)OC)c1cc2c(cc1CNS(=O)(=O)c1ccc(C)cc1)OCO2	.	.	1.2	.	.	.
O=C(Cn1c2ccc(F)cc2c2nc3n(c(=O)c21)CCS3)N1CCCC1	.	-31.6	-5.6	2.2	31.6	89.2*
C=CCN(c1ccccc1)S(=O)(=O)c1cccc(C(=O)Nc2ccc(N3CCOCC3)cc2)c1	.	80.2*	-1.7	-1.1	-80.2	.
CCOc1ccc(C(=O)n2cc(C(=O)OC)c3ccccc32)cc1	.	26.9	0.3	-0.4	-26.9	29.4
CCOC(=O)c1ccc(NC(=O)Cn2ncc(Cl)c(Cl)c2=O)cc1	?	-1.7	1.8	-5.8	1.7	64.2
Cn1c(=O)c(C(=O)NCCCc2ccccc2)c(O)c2ccccc21	.	-21.6	4.8	-3.5	21.6	2.4
CN(C)S(=O)(=O)c1cccc(NC(=O)/C=C/c2ccc(S(=O)(=O)N3CCOCC3)cc2)c1	.	52.2	-3.2	1.1	-52.2	.
O=C(Nc1ccc2c(c1)COC2=O)c1ccc(Cl)c(Cl)c1	.	72.2*	-1.9	-3.9	-72.2	-7.0
O=[N+]([O-])c1cc2c(cc1C=Nc1ccccc1)OCO2	-0.01	5.2	15.4*	-2.3	-5.2	16.2
O=C(O)CCN1C(=O)NC2(CCCC2)C1=O	-1.57	12.2	-1.2	-2.4	-12.2	12.5
O=C(O)CCC1(CCC(=O)O)CCCC(CCC(=O)O)(CCC(=O)O)C1=O	.	-60.8	4.0	.	60.8*	.
CN(C)c1ccc(-c2nc3ccccn3c2/N=C/c2ccc(Br)cc2)cc1	0.61	100.9*	0.3	-6.5	-100.9	-9.7
O=C(COc1ccc(/C=N/NC(=O)c2cc3ccccc3o2)cc1Cl)Nc1ccccc1	0.85	74.5*	0.9	-4.5	-74.5	12.0
CCN(CC)c1ccc2cc(S(=O)(=O)c3ccc(Cl)cc3)c(=O)oc2c1	6.96*	-17.9	6.5	-3.5	17.9	9.1
Cc1nnc(SCC(=O)NC23CC4CC(CC(C4)C2)C3)s1	0.74	-1.0	4.7	-0.2	1.0	-27.1
CCCCNc1c(-c2ccc(-c3ccc(C(C)=O)cc3)c(OC)c2)nc2cc(C)ccn12	.	72.2*	4.8	-6.2	-72.2	.
CCOC(=O)c1nc(NNC(=O)c2ccc([N+](=O)[O-])cc2)sc1C	.	90.5*	-7.8	-5.6	-90.5	116.5*
Cc1nc2ccc([N+](=O)[O-])cc2s1	0.19	1.1	3.9	2.5	-1.1	7.4
Cc1ccc2c(c1)[C@H]1[C@H](CO2)[C@H](c2ccccc2)[C@]2(C)C(=O)Nc3cc(F)ccc3C(=O)N12	.	-10.3	-4.0	-5.6	10.3	.
CC1(c2ccccc2Br)NC(=O)N(CC(=O)NC2CCCCC2)C1=O (configuration not stated)	.	-17.7	-3.1	-1.9	17.7	.
CCN(CC)c1ccc(NC(=O)/C=C/c2cc(Br)ccc2OC)cc1	0.45	80.1*	0.0	-2.7	-80.1	-1.0
CCCCN(C)S(=O)(=O)c1ccc(C(=O)Nc2nnc(-c3ccco3)o2)cc1	.	0.9	3.4	-4.8	-0.9	97.5*
SMILES	Ins promoter up	SR-BI DiI inh	HTR2A ag	beta cell repl	SR-BI uptake up	Calb FLC
COc1ccc(C(C)=NNC(=O)c2cccc(S(=O)(=O)N3CCCC3)c2)cc1	.	-18.4	-0.7	-1.4	18.4	.
C=CCCC(=O)N1C[C@H]2CON(C)[C@H]2C[C@H]1c1cccc(N2CCOCC2)c1	.	.	-1.8	.	.	.
COC(=O)C1=C(C)N(c2ccc(C)c(C)c2)/C(=C/c2ccco2)C1=O	.	56.1	18.3*	-6.0	-56.1	?
CC1=C(C(=O)N(C(C)C)C(C)C)CC(CC(=O)NC2CCCC2)C(=O)N1Cc1ccc(C(C)(C)C)cc1 (configuration not stated)	.	.	3.4	.	.	.
CCc1cccc(C)c1NC(=O)Nc1c(Br)cnn1C	.	-6.5	-0.9	3.6	6.5	-2.8
C=CCn1c(SCCOc2ccc(OC)cc2)nnc1C(C)NC(=O)Cc1ccc(OC)cc1 (configuration not stated)	4.23*	20.6	-1.8	0.1	-20.6	0.7
O=C(NC1CCCCC1)c1cccc(NC(=O)c2ccccc2Cl)c1	.	.	-7.2	.	.	.
Cc1cc(SCC(=O)NCC(c2cccs2)N2CCOCC2)c(C)cc1Br (configuration not stated)	.	0.6	-13.7	-4.3	-0.6	5.9
FC(F)(F)COc1nc(OCC(F)(F)F)nc(N2CCN(c3ccccc3)CC2)n1	-0.58	57.1	-0.2	-1.5	-57.1	88.5*
O=C(Nc1ccc(-n2cccn2)cc1)C1CCCCN1Cc1cccc2c1OCO2 (configuration not stated)	.	66.2	1.3	-5.3	-66.2	5.5
CCCC(=O)NC(c1ccc(C)cc1)c1ccc2cccnc2c1O (configuration not stated)	.	5.1	-3.9	-3.8	-5.1	85.9*
CCN(CC)CCCC(C)Nc1c2ccc(Cl)cc2nc2ccc(OC)cc12 (configuration not stated)	12.4*	.	.	.	.	.
Cc1cn([C@H]2C[C@H](O)[C@@H](CCC(=O)NCCc3cccs3)O2)c(=O)[nH]c1=O	.	.	-0.1	.	.	.
COc1ccc(-c2nc(NC(=O)c3ccc(OCC(=O)N4CCOCC4)c(OC)c3)sc2C)cc1	0.45	71.5*	-0.2	-3.1	-71.5	-5.1
COc1ccc(OC)c2c1sc(=NC(=O)c1cccc(N3C(=O)CCC3=O)c1)n2C	-0.25	77.3*	0.0	-2.7	-77.3	-1.6
COc1cc(Cl)c(NC2=CC(=O)C(=O)c3ccccc32)c(OC)c1	.	90.4*	2.5	-6.7	-90.4	.
COc1cc(OC)cc(-c2sc3ccc(OC)cc3c2C#CCO)c1	.	78.7*	8.4	-5.9	-78.7	.
CCCn1c(SC(C(=O)Nc2cc(C)ccc2OC)c2ccccc2)nc2ccccc2c1=O (configuration not stated)	-0.45	-22.5	1.4	-3.7	22.5	-12.5
CN1CCN(CCCNC(=O)c2cc3c(-c4ccc(Cl)cc4)nn(C)c3s2)CC1	-1.33	39.8	-1.2	-8.1	-39.8	9.0
COc1ccc(NS(=O)(=O)c2ccc(C)c(C(=O)NNC(=O)c3ccccc3O)c2)cc1	.	96.6*	8.6	1.6	-96.6	-5.1
O=C(NC(=S)NNC(=O)c1ccccc1O)c1cccc([N+](=O)[O-])c1	.	109.2*	-4.0	-3.8	-109.3	0.8
CCCCC(=O)NC(c1ccc(Cl)cc1)c1ccc2cccnc2c1O (configuration not stated)	.	7.0	1.9	-3.6	-7.0	97.0*

Source: PubChem
